Data taken from paper PMC6425477 (ACS chemical biology, 2018).
pIC50: −log10 of the molar value.

What was measured:
GLUT1 = conditions: pharmacological inhibition of GLUT1; cited from earlier work
D456 GBM PDX cells [1] = experiment: Cell growth; format: cell-based, human
Summary of the method: (§1)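 D456 pediatric primary GBM PDX cells and normal human astrocytes were treated in the same manner with test compound (DMSO stock) at 5, 20 and 50 μM for 7 days. Growth was read by cell titer. IC50 came from non-linear regression. D456 and NHA were compared by one-way ANOVA with Dunnett's multiple comparisons.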

[2] = system: normal human astrocytes (NHAs); experiment: Cell growth / toxicity in normal human astrocytes; format: cell-based; conditions: for growth inhibition of GBM PDX cells compared to NHAs: D456 GBM PDX vs NHAs, 5, 20, 50 μM, 7 days
Summary of the method: as §1

D456 GBM PDX cells [3] = experiment: 2-deoxyglucose; format: cell-based, human
D456 GBM PDX cells [4] = experiment: Glucose uptake; format: cell-based, human
Summary of the method: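 D456 GBM PDX cells were given test compound over a range of concentrations. Glucose uptake was read by 2-NBDG, per the manufacturer's protocol. IC50 for glucose uptake came from a curve-fit model.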

GBM PDX cells = experiment: Extracellular flux analysis glycolytic stress test; format: cell-based, human; conditions: 50 μM; for increase in ECAR following the addition of oligomycin: 4 hours
Summary of the method: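 Glycolysis stress test on a Seahorse XF96 flux analyzer in GBM PDX cells. Cells were glucose-starved with test compound at 50 μM for 4 h, then given glucose, oligomycin and 2-DG in turn. Glycolysis = ECAR after glucose minus basal. Capacity and reserve are derived from ECAR before and after 2-DG and oligomycin. Two experiments, n=6; mean ± sem; Student's t-test versus control.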

[5] = system: GBM PDX cell lines, D456, GBM157, and 1016; experiment: 2-NBDG glucose uptake in three GBM PDX cell lines; format: cell-based, human; conditions: 50 μM; all cells tested (D456, GBM157, 1016)
Summary of the method: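 2-NBDG uptake in D456, GBM157 and 1016 GBM PDX cells, run per the manufacturer's protocol. Test compound (DMSO stock) at 50 μM. Data averaged from 2 experiments with n=3 per group. Compared by one-way ANOVA with Tukey's multiple comparisons.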

[6] = dose-response, Supporting Information Figure 3c

| Compound | tumor formation capabilities of TICs (GLUT1) | inhibition of D456 GBM PDX cell growth (in words) (D456 GBM PDX cells [1]; 5 μM) | toxicity to NHAs [2] | growth inhibition of GBM PDX cells compared to NHAs [2] | decrease in glucose uptake (2-DG) (D456 GBM PDX cells [3]) | glucose uptake compared to control (2-DG) (D456 GBM PDX cells [3]) [%] | plateau of glucose uptake inhibition (D456 GBM PDX cells [4]; [6]) [%] | threshold concentration at which glucose uptake inhibition plateaus (D456 GBM PDX cells [4]; [6]) | glycolytic capacity (ECAR before 2-DG minus ECAR after 2-DG) (GBM PDX cells) | glycolytic reserve capacity (ECAR after Oligo minus ECAR before Oligo) (GBM PDX cells) | increase in ECAR following the addition of oligomycin (GBM PDX cells) | ECAR ascribed to glycolysis after injection of glucose (GBM PDX cells; 4 hours glucose starvation before glucose) | inhibition of glucose uptake (2-NBDG) [5] | GBM PDX cell growth (in words) (D456 GBM PDX cells [1]; GBM PDX cells, line not given, Supplementary Figure 5b) | inhibition of glucose uptake (in words) (D456 GBM PDX cells [4]; D456 GBM PDX cells, Supporting Information Figures 4 and 5) | pIC50 (D456 GBM PDX cells [1]; read-out: IC50 for growth inhibition, D456 GBM PDX cells, 7 days) | pIC50 (D456 GBM PDX cells [4]; read-out: IC50 for glucose uptake, Supporting Information Figure 3c) |
| --- | --- | --- | --- | --- | --- | --- | --- | --- | --- | --- | --- | --- | --- | --- | --- | --- | --- |
| O=C(Oc1cccc(F)c1OC(=O)c1cccc(O)c1)c1cccc(O)c1 [WZB117, 2-Fluoro-6-(m-hydroxybenzoyloxy) Phenyl m-Hydroxybenzoate] | decrease the tumor formation capabilities of TICs |  |  |  |  |  |  |  |  |  |  |  |  |  |  |  |  |
| O=C1CC(c2ccc(-c3ccn[nH]3)s2)c2cc(N3CCNC3=O)ccc2N1 (stereo not shown) [SRI-37683] |  | almost completely inhibited | minimal toxicity | significantly stronger growth inhibition | approximately 40% | 60 | ~50 | approximately 3 μM | decrease | decrease | inhibited an increase in ECAR | significantly inhibited | 40–50% |  |  |  |  |
| O=c1c(-c2ccc(O)cc2)coc2cc(O)cc(O)c12 [genistein, reference compound] |  |  |  |  |  |  |  |  |  |  |  |  |  | did reduce GBM PDX cell growth | inhibited glucose uptake |  |  |
| O=C1CC(c2cccc3[nH]ccc23)c2ccc(NC(=O)c3cccnc3)cc2N1 (stereo not shown) [SRI-37684] |  |  | minimal toxicity | significantly stronger growth inhibition | ~50% | 50 |  |  | decrease | decrease | inhibited an increase in ECAR |  | 40–50% |  |  | 5.07 | 4.48 |
